# Results from different studies.
# Protocols differ between the studies behind these lines.
SMILES,assay,test system,setting,measurement,value
CCCCN(CCCC)CCCOc1ccc2c(=O)c3c([nH]c2c1)CCCC3,metabolic stability,"mouse, liver microsomes","1 µM, pH 7.4",microsomal CLint,36.2 µL/min/mg
CNS(=O)(=O)c1ccc(Nc2ncc3cc(Cl)c(=O)n(C4CCCC4)c3n2)c(C)c1,,"rat, plasma","intravenous, 2 mg/kg",Vd,4 L/kg
CC(C)n1ncc2c(C(=O)NCC3(C)CNC3)cc(C3CC3)nc21,metabolic stability,"mouse, liver microsomes",,scaled CLint,< 38 mL/min/kg
C[C@H]1Oc2cc(cnc2N)-c2c(nn(C)c2C#N)CN(C)C(=O)c2ccc(F)cc21,,"male Sprague-Dawley rat, plasma","oral, 5 mg/kg, single dose",Vd/F,20 L/kg
CCCN(CCC)CCOc1ccc2c(=O)c3c([nH]c2c1)CCCC3,metabolic stability,"mouse, liver microsomes","1 µM, pH 7.4",microsomal CLint,51.9 µL/min/mg
CC(C)c1cc(C(=O)NCCN2CCCC2)c2cnn(C(C)C)c2n1,metabolic stability,"mouse, liver microsomes",,scaled CLint,195 mL/min/kg
O=c1c2ccc(Oc3cccc(OC(F)(F)F)c3)cc2[nH]c2cc(Cl)cc(F)c12,metabolic stability,"mouse, liver microsomes","1 µM, pH 7.4",microsomal CLint,24.3 µL/min/mg
CC(C)c1cc(C(=O)NCCN)c2cnn(C(C)C)c2n1,metabolic stability,"mouse, liver microsomes",,scaled CLint,< 38 mL/min/kg
O=c1c2c([nH]c3ccc(F)c(Oc4ccc(OC(F)(F)F)cc4)c13)CCCC2,metabolic stability,"mouse, liver microsomes","1 µM, pH 7.4",microsomal CLint,49 µL/min/mg
O=C1NC(CF)(CF)C(=O)N1c1ccc(F)c(C(F)(F)F)c1,metabolic stability,"mouse, liver microsomes",,microsomal CLint,< 7 µL/min/mg
Cc1cc(S(=O)(=O)NC2CC(N3CCN(CC4CCN(c5ccc6c(c5F)n(C)c(=O)n6C5CCC(=O)NC5=O)CC4)CC3)C2)ccc1Nc1ncc(C(F)(F)F)c(N2CCCC(C)(O)C2)n1 (centres unmarked),,"rat, plasma","intravenous, 2 mg/kg",Vd,18 L/kg
CC1(C)NC(=O)N(c2ccc(F)c(F)c2)C1=O,metabolic stability,"mouse, liver microsomes",,microsomal CLint,7 µL/min/mg
CC(C)n1ncc2c(C(=O)NCC3(F)CNC3)cc(C3CC3)nc21,metabolic stability,"mouse, liver microsomes",,scaled CLint,78.2 mL/min/kg
CNS(=O)(=O)c1ccc(Nc2ncc(C(F)(F)F)c([C@H]3CC[C@@](C)(O)CC3)n2)c(C)c1,,"rat, plasma","intravenous, 2 mg/kg",Vd,1 L/kg
